Source: ChEMBL document CHEMBL1629494, “New amino acid esters of salicylanilides active against MDR-TB and other microbes” (Eur J Med Chem, 2010)
In brackets after ≈: the same amount, converted by molar mass.

Assays:
[1] = tested on: Mycobacterium avium; test: Antimycobacterial activity against Mycobacterium avium; type: functional
[2] = tested on: Mycobacterium avium; test: Antimycobacterial activity against multidrug-resistant Mycobacterium avium 330/88 after 14 days by micromethod; type: functional; details: 330/88, 336 h
Procedure, shortened: (§1)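 Micromethod in Sula semisynthetic medium, with compounds added as DMSO solutions at 1000, 500, 250, 125, 62, 32, 16, 8, 4, 2, 1, 0.5, 0.25. Inoculum dilutions: H37Rv 10^-3; M. avium 330/88 10^-5; M. kansasii 235/80 10^-4; M. kansasii 6509/96 10^-5. Incubated at 37 °C, read at 14 and 21 days, and at 7 days for M. kansasii. MIC was the lowest concentration inhibiting growth.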

[3] = tested on: Trichophyton mentagrophytes; test: Antifungal activity against Trichophyton mentagrophytes after 24 hrs by broth microdilution method; type: functional
[4] = tested on: Nakaseomyces glabratus; test: Antifungal activity against Candida glabrata 20/I after 48 hrs by broth microdilution method; type: functional
[5] = tested on: Candida tropicalis; test: Antifungal activity against Candida tropicalis 156 after 24 hrs by broth microdilution method; type: functional; details: Candida tropicalis, 156, 24 h
[6] = Lipophilicity, log P of the compound; type: physicochemical; details: octanol/water
[7] = tested on: Pichia kudriavzevii; test: Antifungal activity against Candida krusei E28 after 48 hrs by broth microdilution method; type: functional; details: E28, 48 h
[8] = tested on: Candida albicans; test: Antifungal activity against Candida albicans ATCC 44859 after 48 hrs by broth microdilution method; type: functional; details: ATCC 44859, 48 h
[9] = tested on: Aspergillus fumigatus; test: Antifungal activity against Aspergillus fumigatus 231 after 48 hrs by broth microdilution method; type: functional; details: Aspergillus fumigatus, 231, 48 h
[10] = tested on: Trichophyton mentagrophytes; test: Antifungal activity against Trichophyton mentagrophytes after 48 hrs by broth microdilution method; type: functional
[11] = tested on: Mycobacterium kansasii; test: Antimycobacterial activity against Mycobacterium kansasii 6509/96 after 21 days by micromethod; type: functional; details: 6509/96, 504 h; procedure, shortened: as §1
[12] = tested on: Lichtheimia corymbifera; test: Antifungal activity against Absidia corymbifera 272 after 48 hrs by broth microdilution method; type: functional; details: Lichtheimia corymbifera, 272, 48 h
[13] = tested on: Candida albicans; test: Antifungal activity against Candida albicans ATCC 44859 after 24 hrs by broth microdilution method; type: functional; details: ATCC 44859, 24 h
[14] = tested on: Mycobacterium avium; test: Antimycobacterial activity against multidrug-resistant Mycobacterium avium 330/88 after 21 days by micromethod; type: functional; details: 330/88, 504 h; procedure, shortened: as §1
[15] = tested on: Mycobacterium tuberculosis; test: Antimycobacterial activity against Mycobacterium tuberculosis H37Rv 331/88 after 21 days by micromethod; type: functional; details: H37Rv 331/88, 504 h; procedure, shortened: as §1
[16] = tested on: Pichia kudriavzevii; test: Antifungal activity against Candida krusei E28 after 24 hrs by broth microdilution method; type: functional; details: E28, 24 h
[17] = tested on: Trichosporon beigelii; test: Antifungal activity against Trichosporon beigelii 1188 after 48 hrs by broth microdilution method; type: functional; details: Trichosporon beigelii, 1188, 48 h
[18] = tested on: Mycobacterium tuberculosis; test: Antimycobacterial activity against Mycobacterium tuberculosis H37Rv 331/88 after 14 days by micromethod; type: functional; details: H37Rv 331/88, 336 h; procedure, shortened: as §1
[19] = tested on: Mycobacterium kansasii; test: Antimycobacterial activity against Mycobacterium kansasii 235/80 after 14 days by micromethod; type: functional; details: 235/80, 336 h; procedure, shortened: as §1
[20] = tested on: Mycobacterium kansasii; test: Antimycobacterial activity against Mycobacterium kansasii 235/80 after 21 days by micromethod; type: functional; details: 235/80, 504 h; procedure, shortened: as §1
[21] = tested on: Lichtheimia corymbifera; test: Antifungal activity against Absidia corymbifera 272 after 24 hrs by broth microdilution method; type: functional; details: Lichtheimia corymbifera, 272, 24 h
[22] = tested on: Mycobacterium kansasii; test: Antimycobacterial activity against Mycobacterium kansasii 6509/96 after 14 days by micromethod; type: functional; details: 6509/96, 336 h; procedure, shortened: as §1
[23] = tested on: Nakaseomyces glabratus; test: Antifungal activity against Candida glabrata 20/I after 24 hrs by broth microdilution method; type: functional
[24] = tested on: Candida tropicalis; test: Antifungal activity against Candida tropicalis 156 after 48 hrs by broth microdilution method; type: functional; details: Candida tropicalis, 156, 48 h
[25] = tested on: Trichosporon beigelii; test: Antifungal activity against Trichosporon beigelii 1188 after 24 hrs by broth microdilution method; type: functional; details: Trichosporon beigelii, 1188, 24 h
[26] = tested on: Aspergillus fumigatus; test: Antifungal activity against Aspergillus fumigatus 231 after 24 hrs by broth microdilution method; type: functional; details: Aspergillus fumigatus, 231, 24 h
[27] = tested on: Mycobacterium kansasii; test: Antimycobacterial activity against Mycobacterium kansasii 235/80 after 7 days by micromethod; type: functional; details: 235/80, 168 h; procedure, shortened: as §1
[28] = tested on: Mycobacterium kansasii; test: Antimycobacterial activity against Mycobacterium kansasii; type: functional
[29] = tested on: Mycobacterium kansasii; test: Antimycobacterial activity against Mycobacterium kansasii 6509/96 after 7 days by micromethod; type: functional; details: 6509/96, 168 h; procedure, shortened: as §1
[30] = tested on: Mycobacterium tuberculosis; test: Antimycobacterial activity against drug-sensitive Mycobacterium tuberculosis; type: functional

## CC(=O)N[C@@H](Cc1ccccc1)C(=O)Oc1ccc(Cl)cc1C(=O)Nc1ccc(Br)cc1
[1]
  MIC: 1 µM (≈ 0.516 µg/mL)
[2]
  MIC: 4 µM (≈ 2.06 µg/mL)
[3]
  MIC: > 125 µM
[4]
  MIC: > 125 µM
[5]
  MIC: > 125 µM
[6]
  logP: 4.83
[7]
  MIC: > 125 µM
[8]
  MIC: > 125 µM
[9]
  MIC: > 125 µM
[10]
  MIC: > 125 µM
[11]
  MIC: 8 µM (≈ 4.13 µg/mL)
[12]
  MIC: > 125 µM
[13]
  MIC: 125 µM (≈ 64.5 µg/mL)
[14]
  MIC: 8 µM (≈ 4.13 µg/mL)
[15]
  MIC: 2 µM (≈ 1.03 µg/mL)
[16]
  MIC: 125 µM (≈ 64.5 µg/mL)
[17]
  MIC: > 125 µM
[18]
  MIC: 2 µM (≈ 1.03 µg/mL)
[19]
  MIC: 4 µM (≈ 2.06 µg/mL)
[20]
  MIC: 4 µM (≈ 2.06 µg/mL)
[21]
  MIC: 125 µM (≈ 64.5 µg/mL)
[22]
  MIC: 4 µM (≈ 2.06 µg/mL)
[23]
  MIC: > 125 µM
[24]
  MIC: > 125 µM
[25]
  MIC: 125 µM (≈ 64.5 µg/mL)
[26]
  MIC: 125 µM (≈ 64.5 µg/mL)
[27]
  MIC: 4 µM (≈ 2.06 µg/mL)
[28]
  MIC: 1 µM (≈ 0.516 µg/mL)
[29]
  MIC: 4 µM (≈ 2.06 µg/mL)
[30]
  MIC: 1 µM (≈ 0.516 µg/mL)
